Some results are limits rather than exact numbers.

As a reminder, the inhibition is the percentage by which the read-out fell short of the control. A high value points to a response far below the control. One may read the IC50 as the concentration that inhibits the measured activity by half. Lower therefore signals greater potency.

Assay [1] deals with Protease (Human immunodeficiency virus 1) (UniProt Q9YQ12). Kind of assay: Inhibition of HIV1 protease at 50 nM.
Assay [2] has as its target Protease (Human T-cell leukemia virus type I, UniProt Q82134, L40I). Briefly: Inhibition of HTLV1 protease L40I mutant. In short, it runs like this:
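HTLV-I protease carrying the L40I substitution, which blocks autolysis and stabilises the enzyme; run by the group's earlier reported protocol; potency given as IC50 in nM.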

Sequence of Protease (Q82134 entry or part of it L40I): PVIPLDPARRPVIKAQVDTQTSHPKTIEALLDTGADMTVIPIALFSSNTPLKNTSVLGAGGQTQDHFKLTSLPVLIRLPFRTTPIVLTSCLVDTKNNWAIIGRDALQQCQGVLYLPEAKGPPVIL
Sequence of Protease (Human immunodeficiency virus 1) (Q9YQ12 as listed by the source): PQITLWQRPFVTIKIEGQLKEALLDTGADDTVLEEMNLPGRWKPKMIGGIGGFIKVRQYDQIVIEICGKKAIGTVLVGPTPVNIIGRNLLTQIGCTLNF

`CCC(=O)N[C@H](C(=O)N[C@H](C(=O)N[C@@H](Cc1ccccc1)[C@H](O)C(=O)N1CSC(C)(C)[C@H]1C(=O)NC(C)C(C)(C)C)C(C)(C)C)c1ccccc1` (stereo partly specified): the inhibition in assay [1] is > 98%. The same compound displayed an IC50 in assay [2] of 0.103 µM.

Regarding `CCCC(=O)N[C@H](C(=O)N[C@H](C(=O)N[C@@H](Cc1ccccc1)[C@H](O)C(=O)N1CSC(C)(C)[C@H]1C(=O)NCC(C)(C)C)C(C)(C)C)c1ccccc1`, the inhibition in assay [1] is > 98%. In assay [2], this compound showed an IC50 of 0.074 µM.

With `CC(C)C(C)NC(=O)[C@H]1N(C(=O)[C@@H](O)[C@H](Cc2ccccc2)NC(=O)[C@@H](NC(=O)[C@@H](NC(=O)C(C)(C)C)c2ccccc2)C(C)(C)C)CSC1(C)C` (stereo partly specified), the inhibition in assay [1] was > 98%. In assay [2], this compound gave a 50% inhibitory concentration (IC50) of 0.133 µM.

For the compound `CCC(=O)N[C@H](C(=O)N[C@H](C(=O)N[C@@H](Cc1ccccc1)[C@H](O)C(=O)N1CSC(C)(C)[C@H]1C(=O)NCC1CC1)C(C)(C)C)c1ccccc1`, the inhibition in assay [1] is > 98%. In addition, the IC50 in assay [2] is 0.145 µM.

With `CC(C)CC(=O)N[C@H](C(=O)N[C@H](C(=O)N[C@@H](Cc1ccccc1)[C@H](O)C(=O)N1CSC(C)(C)[C@H]1C(=O)NC(C)C(C)C)C(C)(C)C)c1ccccc1` (stereo partly specified), the inhibition in assay [1] is > 98%. For the same compound, the half-maximal inhibitory concentration (IC50) in assay [2] was found to be 0.107 µM.

Turning to `CC(=O)N[C@H](C(=O)N[C@H](C(=O)N[C@@H](Cc1ccccc1)[C@H](O)C(=O)N1CSC(C)(C)[C@H]1C(=O)NC(C)C(C)(C)C)C(C)(C)C)c1ccccc1` (stereo partly specified), the inhibition in assay [1] was > 98%. For the same compound, the IC50 in assay [2] was found to be 0.106 µM.

Consider `CC(C)(C)CNC(=O)[C@H]1N(C(=O)[C@@H](O)[C@H](Cc2ccccc2)NC(=O)[C@@H](NC(=O)[C@@H](NC(=O)C2CC2)c2ccccc2)C(C)(C)C)CSC1(C)C`, for which, in assay [1], the inhibition is > 98%. Besides, in assay [2], the midpoint of inhibition, the IC50, lay at 0.086 µM.

Turning to `CC(C)CCNC(=O)[C@H]1N(C(=O)[C@@H](O)[C@H](Cc2ccccc2)NC(=O)[C@@H](NC(=O)[C@@H](NC(=O)CC(C)C)c2ccccc2)C(C)(C)C)CSC1(C)C`, the inhibition in assay [1] was > 98%. Moreover, in assay [2], inhibition was half-maximal at 0.107 µM (IC50).

Source of the values: ChEMBL document CHEMBL1155016, “Locking the two ends of tetrapeptidic HTLV-I protease inhibitors inside the enzyme” (Bioorg Med Chem, 2008).
